TRPC4 agonist = opens the mouse TRPC4 cation channel; 310,000 compounds, 0.49% hits; B-score at 10 µM; HEK293 TRPC4beta/mu-opioid, Fluo4 calcium fluorescence; stronger effect = higher value; Q9QUQ5;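 active means B-score above 5 SD of library B-scores, and initial fluorescence ratio not above library mean plus 5 SD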;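 further: positive B-score marks a calcium rise read as TRPC4 activation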
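Assay system – TRPC4beta and mu-opioid receptor HEK293 stable cells · Measured by – Fluo4 fluorescence, kinetic · Schedule – dye loading 45 min room temperature, 110 s kinetic read · Read-out – B-scored integrated calcium fluorescence ratio · Controls – buffer and maximal DAMGO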
TRPC6 act = mouse TRPC6 channel activation; 310,000 compounds, 0.13% hits; B-score at 10 µM; HEK293-TRPC6 membrane potential dye fluorescence; stronger effect = higher value;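 active means B-score of the integrated fluorescence ratio above library mean plus 3 SD, and starting fluorescence ratio within library mean plus 5 SD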;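 further: higher score means more depolarization so channel activation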
Target sequence (Q61143 whole entry, looked up): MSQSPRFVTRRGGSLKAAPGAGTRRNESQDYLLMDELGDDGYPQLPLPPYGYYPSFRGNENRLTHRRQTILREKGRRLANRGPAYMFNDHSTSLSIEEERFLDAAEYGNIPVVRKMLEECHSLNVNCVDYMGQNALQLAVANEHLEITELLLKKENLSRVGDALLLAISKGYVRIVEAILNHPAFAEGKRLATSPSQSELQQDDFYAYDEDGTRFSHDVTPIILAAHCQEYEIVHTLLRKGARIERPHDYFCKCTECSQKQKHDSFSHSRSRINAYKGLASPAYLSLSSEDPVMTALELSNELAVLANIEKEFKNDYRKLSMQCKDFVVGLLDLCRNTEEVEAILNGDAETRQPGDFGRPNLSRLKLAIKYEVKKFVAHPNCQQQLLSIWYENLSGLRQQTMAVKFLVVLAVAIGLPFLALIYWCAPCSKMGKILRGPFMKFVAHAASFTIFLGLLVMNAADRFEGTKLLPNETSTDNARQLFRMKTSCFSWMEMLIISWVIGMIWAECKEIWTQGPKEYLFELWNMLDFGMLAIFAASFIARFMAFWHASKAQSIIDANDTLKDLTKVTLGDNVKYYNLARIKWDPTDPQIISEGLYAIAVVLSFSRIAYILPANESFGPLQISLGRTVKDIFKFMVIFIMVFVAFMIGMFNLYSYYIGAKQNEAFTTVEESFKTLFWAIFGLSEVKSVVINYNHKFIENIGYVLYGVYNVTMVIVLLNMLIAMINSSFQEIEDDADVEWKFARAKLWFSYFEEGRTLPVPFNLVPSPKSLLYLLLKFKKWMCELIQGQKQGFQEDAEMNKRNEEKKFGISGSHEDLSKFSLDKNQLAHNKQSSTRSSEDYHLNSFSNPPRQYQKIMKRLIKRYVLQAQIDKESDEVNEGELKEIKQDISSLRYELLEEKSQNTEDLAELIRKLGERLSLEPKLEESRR
TRPC4 block = TRPC4 (mouse) channel inhibition; HEK293 TRPC4beta/mu-opioid, DAMGO-evoked Fluo4 calcium flux; stronger effect = lower value; B-score at 10 µM; 300,000 compounds, 0.39% hits;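 active means B-score over 3 SD under the library average, no early fluorescence shift, positive overall ratio signal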
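Test system – stable TRPC4beta/mu-opioid receptor HEK293 cells · Probe or stimulus – DAMGO, a submaximal dose followed by a maximal one · Dosing – one concentration per compound · Signal – Fluo4 calcium fluorescence by kinetic imaging, 5 s 1 Hz baseline · Evaluation – per-well B score of integrated baseline-normalized Fluo4 ratio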
TRPC4 potent = allosteric potentiators of mouse TRPC4 channel | AID 2227 | Q9QUQ5 | HEK293 TRPC4beta/mu-opioid, DAMGO EC20, Fluo-4 Ca2+ flux; stronger effect = higher value | B-score at 10 µM | 310,000 compounds, 0.42% hits;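 active means B-score of calcium response area above 5 SD of library B-scores, with initial fluorescence ratio within 5 SD of library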
TRPC6 inhibitor = inhibitors of mouse TRPC6 channel. Q61143. HEK293-TRPC6, membrane potential dye, ACh-evoked depolarization; stronger effect = lower value. B-score at 10 µM. 310,000 compounds, 1.1% hits;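 active means B-score under library mean minus 3 SD, initial fluorescence not abnormally high, positive integrated signal ratio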;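 further: B-score derived from integrated fluorescence ratio over the kinetic read; more negative B-score means stronger inhibition of depolarization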
Large screens that a line does not name were inactive. Most compounds without a hit are left out; they make up all but 2.3% or so of the library.

CCCN1CCN(CCCNC(=O)Cn2nc(C)n3c(cc4cc(F)ccc43)c2=O)CC1	none
CO/N=C/c1ccc(N2CCN(C(=O)c3ccc(Cl)cc3Cl)CC2)c([N+](=O)[O-])c1	TRPC4 potent 12
COc1ccc(-n2ccnc(SCC(=O)NCc3ccccc3Cl)c2=O)cc1	none
N=c1n(CCN2CCCCC2)c2ccccc2n1CC(O)c1ccc(Cl)c(Cl)c1 (configuration not stated)	none
C=CCN(CC=C)CCOc1ccc2ccccc2c1	none
Cc1ccc(NC(=S)N2CCN(S(=O)(=O)c3ccccc3)CC2)cc1C	none
CCN(CC)CCCNC(=O)c1cc2c(-c3ccc(Cl)cc3)nn(C)c2s1	TRPC4 agonist 72, TRPC4 potent 16
CN(C)CCCN(C(=O)c1nc2ccccc2s1)c1nc2ccc(F)cc2s1	none
C=CCc1cc(Cl)ccc1OCCOCCN(C)C	none
CC1Cc2ccccc2N1CC(=O)NCc1ccc2c(c1)OCO2 (configuration not stated)	none
Cc1ccccc1C(=O)NC1CC2CCC(C1)N2Cc1ccccc1 (configuration not stated)	TRPC4 block -5
CC1CC(C)CN(CCCNC(=O)Cn2cccc2C(=O)c2ccccc2)C1 (configuration not stated)	TRPC4 agonist 105
CCc1cc(OCCOCCN(C)C)ccc1Cl	TRPC4 potent 15
CC1CCC2C(=O)N(c3ccc(NC4CCN(Cc5ccccc5)CC4)c([N+](=O)[O-])c3)C(=O)C2C1 (configuration not stated)	TRPC4 agonist 72
Brc1ccc(CNc2ccc3ncccc3c2)cc1	none
CC(=O)Oc1c(-c2ccc(Br)o2)oc2ccccc2c1=O	none
OCCC1CN(Cc2ccc3nsnc3c2)CCN1CCc1ccccc1 (configuration not stated)	TRPC4 agonist 43
COC(=O)C1=CN(c2ccc(OC)cc2)C=C(C(=O)OC)C1c1cc(OC)c(OC)cc1OC	none
CCN(CC)S(=O)(=O)c1ccc(N2CCN(C)CC2)c(NC(=O)COc2ccc(F)cc2Cl)c1	none
Cc1cc(OCC(=O)N(C(C)C)C(C)C)cc(C)c1Br	TRPC4 potent 38
CCc1ccc(Nc2n[n+](-c3ccccc3)c(/C=C/c3ccccc3)s2)cc1	TRPC4 potent 15
COc1cc(CN2CCN(C(C)C)C(CCO)C2)ccc1OCc1ccccc1 (configuration not stated)	none
CC1CCN(C(=O)CNC(=O)CNS(=O)(=O)c2ccccc2)CC1	none
CC(NC(=O)c1ccco1)C(c1cccs1)N1CCN(c2ccccc2)CC1 (configuration not stated)	TRPC4 block -6
O=C1NC(=S)N/C1=C\c1ccc(Oc2ccc(C(F)(F)F)cc2[N+](=O)[O-])c(Cl)c1	none
CC(C)C(=O)NC(C)C(c1cccs1)N1CCN(c2ccccc2)CC1 (configuration not stated)	TRPC4 agonist 53
CCOC(=O)CSc1nc2c(sc(=S)n2-c2ccccc2OC)c(=O)n1Cc1ccco1	TRPC4 block -5, TRPC6 inhibitor -5.7
CCCCCCc1c(O)nc(SCCN(C)C)[nH]c1=O	TRPC4 agonist 65
O=C(CN1CCCCC1)N1c2ccccc2Oc2ccccc21	TRPC4 block -5
CCOC(=O)C1CCN(CC(O)COCc2ccc(Cl)cc2)CC1 (configuration not stated)	none
CCCCn1c(=N)n(CC(O)COc2ccccc2)c2ccccc21 (configuration not stated)	none
COCCCN(C(=O)c1cc(-c2ccco2)nc2ccccc12)c1c(N)n(Cc2ccccc2)c(=O)[nH]c1=O	none
CCc1noc(C)c1C(=O)N(CCC(C)C)c1c(N)n(Cc2ccccc2)c(=O)[nH]c1=O	none
CCCn1c(=O)c2ccccc2n2c(SCCOc3ccc(OC)cc3)nnc12	none
CN(CCC#N)C(=O)c1cc2c(Cl)nc3ccccc3c2s1	none
Cc1ccc(NC(=O)Cn2c(=O)oc3ccccc32)cc1	none
COc1ccc(-n2c(SCC(=O)O)nc3sc4c(c3c2=O)CCCC4)cc1	none
CCCN(C(=O)COC(=O)C12CCC(=O)N1c1ccccc1S2)c1c(N)n(Cc2ccccc2)c(=O)[nH]c1=O (configuration not stated)	TRPC4 agonist 55, TRPC4 block -7
COc1cccc(-c2nn(-c3ccccc3)cc2CN(C)C(C)c2ccncn2)c1 (configuration not stated)	TRPC4 agonist 51, TRPC4 block -6
O=S(=O)(c1ccc(Br)cc1Cl)N1CCN(CCO)CC1	TRPC4 agonist 83
Cc1ccc(-n2nc3cc(C)c(N)cc3n2)cc1	none
COc1cccc(-c2nc(CS(=O)(=O)CC(=O)Nc3ccc(C(C)=O)cc3)c(C)o2)c1	none
COc1cc(SC)ccc1C(=O)NCCNC(=O)c1nonc1N	none
CC1CN(C(=O)c2ccc(NS(=O)(=O)c3ccc(C(C)(C)C)cc3)cc2)CC(C)O1 (configuration not stated)	TRPC4 agonist 89
Cc1cc(NC(=O)CSc2nnc(-c3ccncc3)n2C)n(-c2ccccc2)n1	none
Cc1nc(OCc2c(C)noc2C)c2ccccc2n1	none
O=C(COc1cccc2ccccc12)N/N=C/c1ccccc1OCc1ccc(C(=O)O)cc1	TRPC4 block -5
COc1ccc(-c2cc(C(=O)NCC(c3ccco3)N(C)C)c3ccccc3n2)cc1OC (configuration not stated)	none
O=C(CCn1c(=O)[nH]c2ccsc2c1=O)N1CCN(c2ccc([N+](=O)[O-])cc2)CC1	none
NS(=O)(=O)c1ccc(CCNCc2ccccc2OCc2ccc(F)cc2)cc1	TRPC4 block -6
CN(C)C(CNC(=O)c1ccc2ccccc2n1)c1ccccc1 (configuration not stated)	TRPC4 agonist 100
N/C(=N\OC(=O)c1ccc2ccccc2c1)c1ccccc1Cl	none
CCN(CC)S(=O)(=O)c1ccc(N2CCCCC2)c(NC(=O)C2CCN(C(=O)c3ccc(F)cc3)CC2)c1	none
CC(O)(C#CCN1CCCCC1)c1ccccc1 (configuration not stated)	none
COc1cc(C2N(c3cccc(Cl)c3)C(=O)C3CCCN32)cc(OC)c1OC (configuration not stated)	TRPC4 potent 14
Nc1ccc(C(=O)N/N=C/c2cn(Cc3cccc(F)c3)c3ccccc23)cc1	none
COc1cc(-c2noc(C)c2-c2ccc(N(C)C)nc2)cc(OC)c1OC	TRPC4 agonist 66
CC(C)CN1CCC(=O)N(CCSc2ccc(Br)cc2)CC1	none
COc1ccc(C2=NOC(Cn3c(Cc4ccc(Cl)cc4)nc4c3c(=O)n(C)c(=O)n4C)C2)cc1 (configuration not stated)	TRPC4 potent 10
S=C(Nc1cccc(Cl)c1)N(CCCN1CCCC1)Cc1cccn1Cc1ccc(Cl)cc1	none
COc1ccc(C(C(=O)NC2CCCCC2)N(C(=O)Cc2c[nH]c3ccccc23)c2ccccc2C)cc1OC (configuration not stated)	TRPC4 potent 11
COc1ccc(N2CCN(C(=O)c3ccccc3F)CC2)c([N+](=O)[O-])c1	none
CC(C)(C)NC(=S)N1CCC(C(=O)c2ccc(Cl)cc2)CC1	none
CCCCCc1c(O)nc(SCCN(CC)CC)[nH]c1=O	TRPC4 agonist 46
